Laboratory results published in the EternaBench riboswitch data.

Test system: MS2 coat protein
Assay: apparent Kd, MS2 coat protein; higher = weaker binding; RNA-MaP array; FMN 200 µM where present
Method in brief: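 SNAP-549-labelled MS2 coat protein, doubled from 0.7 or 1.5 nM to 3 µM, was titrated over designs transcribed by stalled E. coli RNA polymerase on Illumina sequencing-chip clusters. Titrations were run without and then with constant ligand in 100 mM Tris-HCl pH 7.5, 80 mM KCl, 4 mM MgCl2, BSA, DTT, yeast tRNA and Tween-20. The apparent Kd is the median of filtered per-cluster fits to green signal normalised to red-channel RNA signal and control-cluster median Fmax.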

[1] = designed as: ON switch for flavin mononucleotide, no ligand
[2] = ligand present: flavin mononucleotide, designed as: ON switch for flavin mononucleotide
[3] = designed as: OFF switch for flavin mononucleotide, no ligand
[4] = ligand present: flavin mononucleotide, designed as: OFF switch for flavin mononucleotide

| Sequence | apparent Kd [1] | apparent Kd [2] | apparent Kd [3] | apparent Kd [4] |
| --- | --- | --- | --- | --- |
| UGCUAGGAUGGGUCUAAUGGACCUCAGGAUAUGCUUGUACAUGAGGAUCACCCAUGUAACAUUGUGCAGAAGGGAGGAUCCACG | 8.45 nM | 4.93 nM |  |  |
| GGCAUGCAAAUAAAACAUGAGGAUCACCCAUGUGAGUCUCAUGAGGAUAUGCAGGUCAAAGACUUGCAGAAGGCAUGGCGUGCC | 1950 nM | 132 nM |  |  |
| CUACCUUAUGAGAAGGCGGUCAUGAAACAUGAUCGAGGAUAUCAUGUAAACAUGAGGAUCACCCAUGUAUGGGUAUUAUGGUAC | 170 nM | 33 nM |  |  |
| GUACCUCAAGUGAGGAUAUGUCAUUACCGGUGAAGAUAGAAGGCACAUGAGGAUCACCCAUGUGUGGCUCCGUC |  |  | 23.5 nM | 95.8 nM |
| GUCAGCUCGUGAGGAUAUACAUCACUGCUUCGGCAGUGUAUUAAGACUACAUGAGGAUCACCCAUGUAGAAGGCACGAGCUGAU |  |  | 17.4 nM | 17.9 nM |
| CGAUGCAGAGGAUAUACAUGAGGAUCACCCAUGUACCUACUCGGGCGUCCUCUUAGAUGUAGAAGGCUGACACU |  |  | 62.6 nM | 72 nM |
| CCGGAAGUACAGGAUAUAGGAGUCGAUAGACUCCUAGAAGGGUAUACAUGAGGAUCACCCAUGUGUCCUACCGG |  |  | 29.6 nM | 33.4 nM |
| UAUAUAUAGUAAGGAUAUGUAAUUAUCUUAUAAACAGAAGGUACUGACAUGAGGAUCACCCAUGUUUUAGUGUGGGCAUGUAGA |  |  | 56.9 nM | 60.1 nM |
| UCGCUGCGAGGAUAUACAUGAGGAUCACCCAUGUGCGGGUCCGGGUCUUCGUCCAUUAGUAGAAGGCGCAGUGA |  |  | 122 nM | 212 nM |
| UGUCCAUAGCAGAAGGACAUGAAUAAUCAUGAAAACAUGAGGAUCACCCAUGUAGGAUAUGCUAUGGACUAAGAGCGAAAGCUC |  |  | 28.6 nM | 430 nM |
| GUGUAGAUAGGAUAUGCGUGAGUCUAGCGAAGCUAGGCUCUACAUGAGGAUCACCCAUGUAGAAGGGUCUACAC |  |  | 21 nM | 18.1 nM |
| CGUAUGUCAGGAUAUGCGUAUGCCGCCCAGAACGGGCAGCAGCAGAAGGGACAUGAGGAUCACCCAUGUUCGGG |  |  | 68.3 nM | 73.1 nM |
| GUAUGCAUGAGGUAGGAUAUCCAAAACAAAACAUGAGGAUCACCCAUGUAAACAAACAACAAAUGGGAGAAGGACCACAUGUAUAC | 24.4 nM | 11.3 nM |  |  |
| AGCGAGAUAGGCAAGGAUAUGCUGGGUUUCACAUGAGGAUCACCCAUGUCAUUGGUUAUGUCCGAGCAGAAGGUGCAUUCUCUUU | 338 nM | 47.2 nM |  |  |
| AAGGAUAGAGGAUAUACAUAGAUACAGAUUCAUGUAGACCUACAUGAGGAUCACCCAUGUAGAAGGCUAUCCUA |  |  | 19.2 nM | 113 nM |
| GUUUGACAUGAGGAUCACCCAUGUGAGGAUAUCGGCUGGUACGUGUUGGCUGGCAUCUCGAGAAGGCACAUAGG |  |  | 134 nM | 60.5 nM |
| ACAUGAUACUAGGAUAUCAGCAUACUUCAAUGUUGAGAAGGAGUAACAUGAGGAUCACCCAUGUAUCCAACAUG |  |  | 46.9 nM | 219 nM |
| CCCACGAAAGUCGAACGAUGUAGCAGAAGGACAUGAGGAUCACCCAUGUCAGCUGUAACAGCCAUGUAGGAUAUGCUACAUCCC |  |  | 5.24 nM | 6.88 nM |

| Sequence | apparent Kd [1] | apparent Kd [2] | apparent Kd [3] | apparent Kd [4] |
| --- | --- | --- | --- | --- |
| GGCGAACAGGCUAACAUGAGGAUCACCCAUGUGGACUCAUGGUAGGAUAUGCUCAUCAAAGAUGAGCAGAAGGGCCGGUGAGCC | 54.8 nM | 463 nM |  |  |
| GCGUACUGAGGAUAUACAUGAGGAUCACCCAUGUGACACAGCGUUUAGUGAUGAAUUUGUAGAAGGCAGUAGGC |  |  | 146 nM | 219 nM |
| UUGGACGUCGUAGGAUAUGUAGGAUAUUCCUACAUGAGGAUCACCCAUGUUGACUUGGAAGAAGGACAGAAGGACGAUGUCCAU | 22 nM | 4.06 nM |  |  |
| GGGAGACAUGAGGAUCACCCAUGUGAAAACGUGGCAGGAUAUCCAUGGAAACCAUACUGUGGAGAAGGGCCUUGUC | 77.9 nM | 40.5 nM |  |  |
| UUCAGCUCGUGAGGAUAUACAUGUGCUGGAAACAGCAUUAAAUUUUUCACAUGAGGAUCACCCAUGUAGAAGGCACGAGCUGAG |  |  | 16.6 nM | 39.8 nM |
| UGCUACCUAGGAUAUACAUGAGGAUCACCCAUGUGAUUCGGUGGCGCGAUCCUUGAAAGUAGAAGGAGGAGCAA |  |  | 38.4 nM | 27.4 nM |
| CGGCGGAAAGGAUAUGCAGUAAUAUCAAAAUGUGGGCCACGACAUGAGGAUCACCCAUGUAGAAGGUUCAGCCA |  |  | 16 nM | 13.6 nM |
| GGUGGGAAGUAAGGAUAUCGGCCAUAGUUAGGGCGAGAAGGUACAUGAGGAUCACCCAUGUCGUCGCUAGGGACGGGUCCGGCC |  |  | 6.54 nM | 6.96 nM |
| UUAUGUAUUGUAGGAUAUCAUAAGUUAUGUAUUAUAAUUGAAAUUUUGUUAUGAGAAGGACAUAUACAUGAGGAUCACCCAUGU |  |  | 16.6 nM | 14 nM |
| CUGAGUAGUCAGGAUAUGCUGUACAAAAGUACAGCAGAAGGGAUUACAUGAGGAUCACCCAUGUUUACUUCAUG |  |  | 44.8 nM | 209 nM |
| GGGACUCUAGAAGAGCUGUCGACAUAGGAUAUGAUGUGCGACAUGAGGAUCACCCAUGUAACGAAUUAGAAGGGUGUAGGCAUG | 228 nM | 114 nM |  |  |
| UAUAUAUAGUAAGGAUAUGUAUAUAUUUGAUAAACAGAAGGUACUGACAUGAGGAUCACCCAUGUUUUAGUGUGGGCAUGUAGA |  |  | 62.8 nM | 78.6 nM |
| AUAAUGUAAGGAUAUCAGUCGACUAGCCUCGGCUAGUCGACUGAGAAGGUACAUGAGGAUCACCCAUGUGUUCC |  |  | 140 nM | 766 nM |
| AAUUGGAUGCAGAAGGCAUGGACGACUCGUCACAUUAACAUGAGGAUCACCCAUGUCAAAAGACAUGAGGAUAUGCAUCCUAAA | 233 nM | 13.6 nM |  |  |
| UCAUUUAAUACAGGAUAUGUUAUUAUACAGUUGUUUGGUUAUUACAUUAUAACAGAAGGGUAGAACAUGAGGAUCACCCAUGUA | 179 nM | 79.4 nM |  |  |
| ACUUGUAAGCAGAAGGCAGUCAUUAUAUUAAUCAUGUAGACAUGAGGAUCACCCAUGUAGAGUACUGAGGAUAUGCAUCGAUAG |  |  | 11 nM | 7.34 nM |
| GACAGCGACACAGGAUAUGUCAAUUUUACAUGAGGAUCACCCAUGUCCGAAGCAGAAGGGUGAUCGCACGCACACUAAGCCAUG | 86.5 nM | 98.3 nM |  |  |
| UUUAUUAAUUAAUAUAAUAAGAUCACAUGAGGAUCACCCAUGUAGGAUAUCAGCUCGAUUAGAGCUGAGAAGGACAUAAUUAUA |  |  | 34.8 nM | 110 nM |
